# Test results as given in article PMC6542277 (Journal of medicinal chemistry, 2018).
# Where a SMILES comes first, the peptide text is derived from it. Bridges are numbered along the chain shown (N, C = ends). Roman numbers before positions name the chains, in order. [ ]: non-standard residue; d: D form. The star is where a group is joined. X1 = CN1C(=CC=CC=CC2=[N+](CCCCCC(=O)*)c3ccc4ccccc4c3C2(C)C)C(C)(C)c2c1ccc1ccccc21; AEEEA = NCCOCCOCCOCC(=O)O
# Assays:
# [1] = tested on: Barrett's neoplasia (HGD and EAC); assay: Binding to human esophageal specimens ex vivo, confocal microscopy; conditions: for AUC of ROC curve: human FFPE esophageal specimens ex vivo, HGD and EAC versus SQ and BE
# Outline: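 Archived FFPE human esophagus cut at 10 μm, deparaffinized, rehydrated, then given two-step acidic plus protease antigen retrieval. Sections were blocked with protein serum for 10 min, stained with 0.5 μM heterodimer for 10 min in the dark at RT, then anti-EGFR and anti-ErbB2 antibodies with secondaries. Mean intensity came from three 20×20 μm2 epithelial boxes, avoiding saturated regions. SQ/BE/HGD/EAC groups (n = 31, 8, 23, 12) compared by unpaired t test and one-way ANOVA.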
# [2] = tested on: EGFR/ErbB2 signaling (p-EGFR, p-ErbB2, p-AKT, p-ERK) in SKBr3 cells; assay: Effect on cell signaling, Western blot; format: cell-based, human
# [3] = In vivo whole-body NIR fluorescence imaging; conditions: mouse, in vivo, iv, 300 uM, 150 uL
# OE33 cells [4] = assay: Apparent association time constant by flow cytometry; format: binding, human; conditions: 1 μM peptide, 4°C
# Outline: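 OE33 cells grown to ~80% confluence, detached with PBS-based dissociation buffer, then held with 1 μM labelled heterodimer at 4°C for periods of 0–60 min. Cells were centrifuged, washed in cold PBS and fixed in 4% PFA before flow cytometry. Median fluorescence was ratioed to peptide-free cells, and k was fitted to y(t) = Imax[1−exp(−kt)].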
# [5] = tested on: OE33 human esophageal adenocarcinoma cells; assay: Confocal microscopy binding validation; format: cell-based
# Outline: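 OE33 cells, kept in RPMI 1640 with 10% FBS and penicillin/streptomycin at 37°C, 5% CO2, grown to ~70% confluence on coverslips. Cells were blocked with 2% BSA/PBS for 30 min, given Cy5.5-labelled peptides, washed 3×, fixed in ice-cold 4% PFA for 10 min and mounted with DAPI. Confocal intensities were quantified from 3 independent images.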
# [6] = Stability in PBS containing 0.1% BSA; format: physicochemical; conditions: 0.01 mol/L PBS, pH 7.4, 37°C, HPLC at 0.5, 2, 6 and 12 hours
# Hydrophilicity = format: physicochemical; conditions: triethyleneglycol linker (E3); method not given
# EGFR = EGFR (Homo sapiens, UniProt P00533); assay: siRNA knockdown of EGFR, confocal binding; format: cell-based; conditions: confocal microscopy; mean of 5 cells from 3 images; P=3.6×10^−4
# OE33 xenograft tumors [7] = assay: Biodistribution, ex vivo organ fluorescence; set-up: species or system mouse; conditions: nude mice, 300 μM in 150 μL PBS, 2 hours
# OE33 xenograft tumors [8] = assay: In vivo whole-body NIR fluorescence imaging; conditions: nude mice, OE33 xenograft, 300 μM in 150 μL PBS via tail vein, NIR fluorescence
# SKBr3 cells = assay: Internalization, confocal images over time; format: cell-based, human
# [9] = Acute toxicity on histology; format: in vivo, mouse; conditions: nude mice after systemic injection of 300 μM, 150 μL PBS
# ErbB2 = ErbB2 (Homo sapiens, UniProt P04626); assay: siRNA knockdown of ErbB2, confocal binding; format: cell-based; conditions: confocal microscopy; mean of 5 cells from 3 images; P=7.8×10^−3
# [10] = Enzymatic stability in mouse serum; format: in vitro ADME; conditions: 30 μM in mouse serum, 37°C, at 2 hour; HPLC of supernatant after centrifugation
# Outline: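 Samples taken at 0.5, 1.0, 1.5 and 2 h of serum incubation at 37°C were centrifuged at 14,000 rpm. 20 μL of supernatant was analysed by HPLC.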
# OE33 cells [11] = assay: Apparent dissociation constant by flow cytometry; format: binding, human; conditions: from kd on OE33 cells
# Outline: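 Labelled heterodimer serially diluted in PBS (0, 10, 25, 50, 100, 200 nM) and incubated with OE33 cells at 4°C for 1 h, then washed in cold PBS. Mean fluorescence was read by flow cytometry. kd = 1/ka came from a least-squares fit to I = (I0 + Imax·ka[X])/(I0 + ka[X]), where I0 is the no-peptide intensity and Imax the saturation intensity.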
# [12] = human esophageal specimens ex vivo, confocal microscopy, 0.5 μM, 10 min, RT
# Sequence of EGFR (P00533 25-1210): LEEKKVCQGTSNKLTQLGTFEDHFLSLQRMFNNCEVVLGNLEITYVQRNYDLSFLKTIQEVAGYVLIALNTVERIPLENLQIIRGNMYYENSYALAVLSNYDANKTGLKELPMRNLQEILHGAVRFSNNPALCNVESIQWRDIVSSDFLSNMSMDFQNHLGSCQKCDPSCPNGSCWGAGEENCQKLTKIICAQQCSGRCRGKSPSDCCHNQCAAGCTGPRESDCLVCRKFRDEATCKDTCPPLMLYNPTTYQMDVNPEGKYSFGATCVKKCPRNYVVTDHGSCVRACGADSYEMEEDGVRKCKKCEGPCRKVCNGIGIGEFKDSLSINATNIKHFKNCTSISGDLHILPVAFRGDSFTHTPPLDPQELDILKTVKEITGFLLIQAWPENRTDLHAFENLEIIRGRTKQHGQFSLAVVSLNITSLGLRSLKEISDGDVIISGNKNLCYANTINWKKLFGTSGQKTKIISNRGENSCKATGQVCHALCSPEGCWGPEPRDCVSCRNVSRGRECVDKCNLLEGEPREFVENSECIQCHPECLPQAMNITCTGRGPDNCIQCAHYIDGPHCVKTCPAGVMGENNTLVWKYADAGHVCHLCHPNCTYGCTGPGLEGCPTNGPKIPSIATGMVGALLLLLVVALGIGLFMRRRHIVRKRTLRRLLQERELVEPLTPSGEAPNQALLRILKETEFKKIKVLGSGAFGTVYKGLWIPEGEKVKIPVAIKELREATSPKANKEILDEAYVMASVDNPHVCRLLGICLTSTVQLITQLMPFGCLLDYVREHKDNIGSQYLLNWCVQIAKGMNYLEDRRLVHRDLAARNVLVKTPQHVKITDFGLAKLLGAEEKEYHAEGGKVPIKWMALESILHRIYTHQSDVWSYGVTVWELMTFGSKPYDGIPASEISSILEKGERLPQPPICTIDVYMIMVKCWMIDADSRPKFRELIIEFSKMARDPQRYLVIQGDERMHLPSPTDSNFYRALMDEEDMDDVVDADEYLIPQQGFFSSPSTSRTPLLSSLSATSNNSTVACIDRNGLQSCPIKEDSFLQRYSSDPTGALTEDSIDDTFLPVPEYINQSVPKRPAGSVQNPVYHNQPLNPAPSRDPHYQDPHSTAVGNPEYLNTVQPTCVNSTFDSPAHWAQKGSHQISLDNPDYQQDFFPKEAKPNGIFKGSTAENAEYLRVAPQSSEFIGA
# Sequence of ErbB2 (P04626 23-1255): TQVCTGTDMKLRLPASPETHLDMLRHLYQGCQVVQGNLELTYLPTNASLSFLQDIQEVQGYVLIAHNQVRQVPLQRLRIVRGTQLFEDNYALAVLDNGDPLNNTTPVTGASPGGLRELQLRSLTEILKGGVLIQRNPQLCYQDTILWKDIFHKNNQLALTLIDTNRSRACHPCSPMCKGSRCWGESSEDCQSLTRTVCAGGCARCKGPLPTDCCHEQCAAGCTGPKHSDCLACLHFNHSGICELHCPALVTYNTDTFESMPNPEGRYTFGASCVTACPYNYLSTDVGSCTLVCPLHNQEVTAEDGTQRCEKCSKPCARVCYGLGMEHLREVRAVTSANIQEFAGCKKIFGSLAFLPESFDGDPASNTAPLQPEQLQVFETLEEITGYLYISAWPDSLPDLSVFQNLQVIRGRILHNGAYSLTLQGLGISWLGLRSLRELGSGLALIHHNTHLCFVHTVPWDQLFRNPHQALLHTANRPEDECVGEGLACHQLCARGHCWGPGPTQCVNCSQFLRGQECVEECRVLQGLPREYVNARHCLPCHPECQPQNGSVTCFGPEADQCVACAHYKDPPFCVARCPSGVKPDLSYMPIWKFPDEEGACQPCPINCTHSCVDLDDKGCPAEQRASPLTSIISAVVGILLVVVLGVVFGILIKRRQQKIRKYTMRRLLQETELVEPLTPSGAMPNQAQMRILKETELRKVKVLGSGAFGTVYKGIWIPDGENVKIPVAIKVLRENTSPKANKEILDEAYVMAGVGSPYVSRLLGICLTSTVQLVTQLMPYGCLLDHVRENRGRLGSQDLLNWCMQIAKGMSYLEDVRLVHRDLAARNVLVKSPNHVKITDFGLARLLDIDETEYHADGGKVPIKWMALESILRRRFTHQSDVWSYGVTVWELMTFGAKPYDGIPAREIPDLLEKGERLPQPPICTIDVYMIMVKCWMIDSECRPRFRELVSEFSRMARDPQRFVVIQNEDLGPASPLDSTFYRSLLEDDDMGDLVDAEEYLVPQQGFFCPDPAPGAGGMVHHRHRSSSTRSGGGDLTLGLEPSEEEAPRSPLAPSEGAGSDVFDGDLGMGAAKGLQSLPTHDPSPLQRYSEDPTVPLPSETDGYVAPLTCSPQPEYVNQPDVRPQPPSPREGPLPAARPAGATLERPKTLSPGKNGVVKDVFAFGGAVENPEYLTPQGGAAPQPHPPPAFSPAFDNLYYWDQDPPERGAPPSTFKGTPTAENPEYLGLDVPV
compound,measurement,setting,value
QRHKPRE [QRH*-Cy5.5],AUC of ROC curve,[1],0.79
"CS(=O)(=O)CCNCc1ccc(-c2ccc3ncnc(Nc4ccc(OCc5cccc(F)c5)c(Cl)c4)c3c2)o1 [lapatinib, reference compound]","expression of p-ErbB2, p-AKT and p-ERK",[2]; lapatinib 100 nM,reduced expression
"C[C@H](NC(=O)CNC(=O)CNC(=O)CN)C(=O)NCC(=O)NCC(=O)NCC(=O)NCCCC[C@H](NC(=O)CNC(=O)CNC(=O)CNC(=O)[C@H](C)NC(=O)CNC(=O)CNC(=O)CN)C(=O)N[C@@H](CCCCNC(=O)CCCCC[N+]1=C(C=CC=CC=C2N(C)c3ccc4ccccc4c3C2(C)C)C(C)(C)c2c1ccc1ccccc21)C(N)=O [(GGGAGGG)2KK-Cy5.5, reference compound] (I: H-GGGAGGGKK(X1)-NH2 / II: H-GGGAGGG; amide I:8-II:C)",tissue to tissue ratio at 2 h,[3],1.43 ± 0.28
CN1C(=CC=CC=CC2=[N+](CCCCCC(=O)NCCCC[C@H](NC(=O)[C@H](CCCCNC(=O)COCCOCCOCCNC(=O)[C@H](Cc3ccccc3)NC(=O)[C@H](CCCNC(=N)N)NC(=O)[C@@H]3CCCN3C(=O)[C@H](CC(N)=O)NC(=O)[C@@H]3CCCN3C(=O)[C@H](CO)NC(=O)[C@@H](N)CCCCN)NC(=O)COCCOCCOCCNC(=O)[C@H](CCC(=O)O)NC(=O)[C@H](CCCNC(=N)N)NC(=O)[C@@H]3CCCN3C(=O)[C@H](CCCCN)NC(=O)[C@H](Cc3c[nH]cn3)NC(=O)[C@H](CCCNC(=N)N)NC(=O)[C@@H](N)CCC(N)=O)C(N)=O)c3ccc4ccccc4c3C2(C)C)C(C)(C)c2c1ccc1ccccc21 [QRH*-KSP*-E3-Cy5.5] (I: H-QRHKPRE[AEEEA]KK(X1)-NH2 / II: H-KSPNPRF[AEEEA]; amide I:9-II:C; N-terminus and C-terminus assumed),association time (printed in brackets after k),OE33 cells [4],4.5 min
same,binding to surface of OE33 cells,"[5]; 1 μM, 30 min, 4°C",strong binding
same,fluorescence intensity compared with either monomer alone,[5]; binding to OE33 cells,3 fold
same,degradation in PBS containing 0.1% BSA,[6],No noticeable degradation
same,hydrophilicity,Hydrophilicity,good hydrophilicity
same,"fluorescence intensity, siCL (control) versus siEGFR (knockdown) SKBr3 cells",EGFR,significantly greater intensity
same,uptake in kidney,OE33 xenograft tumors [7]; supports renal clearance,High uptake
same,uptake in tumor relative to muscle,"OE33 xenograft tumors [7]; OE33 xenograft, n = 6",3 fold
same,time at which signal returns to baseline (systemic clearance),OE33 xenograft tumors [8],~ 24 hours
same,tissue to tissue ratio at 2 h,[3],2.39 ± 0.52
same,time at which internalization begins,SKBr3 cells,8 min
same,time at which internalization reaches near completion,SKBr3 cells,40 min
same,downstream change in AKT (p-AKT) and ERK (p-ERK),"[2]; heterodimer at 1, 5 and 20 μM",no downstream change
same,phosphorylation of EGFR (p-EGFR) or ErbB2 (p-ErbB2),"[2]; heterodimer at 1, 5 and 20 μM",no change
same,AUC of ROC curve,[1],0.95
same,fluorescence intensity with SQ and BE,[1]; [12],minimal fluorescence intensity
same,fluorescence signal with HGD and EAC,[1]; [12],increased signal
same,acute toxicity on histology (H&E),[9],no evidence of acute toxicity
same,"fluorescence intensity, siCL (control) versus siErbB2 (knockdown) SKBr3 cells",ErbB2,significantly greater intensity
same,area of new formed peak (may arise from degradation),[10],about 20%
same,affinity compared with either monomer alone,OE33 cells [11],2 fold
KSPNPRF [KSP*-Cy5.5],AUC of ROC curve,[1],0.91
"EGF: endogenous ligand for EGFR, positive control","phosphorylation of AKT (p-AKT) and ERK (p-ERK), positive control",[2]; EGF 100 ng/mL,strong phosphorylation activity
